This note sets out measurements from publication PMC3667555 (Bioconjugate chemistry, 2013).

This series relates to U87MG human glioma xenografts. As to the kind of experiment: Biodistribution in athymic nude mice bearing U87MG glioma xenografts. The format is in vivo. To be noted: 1 h p.i. In short, it runs like this: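 Female athymic nu/nu mice (4–5 weeks at purchase) received 5 × 10^6 U87MG cells in the shoulder flank and were used 4 weeks later (tumor 0.1–0.5 g, mice 20–25 g). Each got ~0.1 MBq HPLC-purified 99mTc radiotracer in saline by tail vein. Killed by pentobarbital overdose at 60 min p.i.; blood by heart puncture; organs washed, weighed, γ-counted; %ID/g; n = 4–6.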

Where [1] appears, read: tail-vein injection, without RGD2.

Turning to “[^99mTc(HYNIC-3P-RGD2)(tricine)(TPPTS)] [Compound 5]”, the Tumor/Blood is given as 15.36 ± 1.01, the Tumor/Liver is reported as 2.55 ± 0.36, the Tumor/Lung came to 1.71 ± 0.05 and the Tumor/Muscle was 6.58 ± 1.58. Under “tail-vein injection”, this substance came in with a Blood uptake of 0.47 ± 0.06 %ID/g, a Brain uptake of 0.17 ± 0.03 %ID/g, an Eyes uptake of 1.40 ± 0.13 %ID/g and a Heart uptake of 1.67 ± 0.15 %ID/g. Where the note is “tail-vein injection”, this substance gave a Kidneys uptake of 12.28 ± 1.09 %ID/g, a Liver uptake of 2.92 ± 0.77 %ID/g, a Lungs uptake of 4.25 ± 0.63 %ID/g and a Muscle uptake of 1.12 ± 0.15 %ID/g. Also, the Spleen uptake (tail-vein injection) is listed as 3.11 ± 0.18 %ID/g. Besides, under setting [1], the Intestine uptake came out at 9.45 ± 1.31 %ID/g and the Tumor uptake was 7.24 ± 0.95 %ID/g.
